Source: ChEMBL document CHEMBL1127833, “Structure determination, pharmacological evaluation, and structure-activity studies of a new cyclic peptide substance P antagonist containing the new amino acid 3-prenyl-beta-hydroxytyrosine, isolated from Aspergillus flavipes” (J Med Chem, 1994)

What was measured:
Substance-K receptor = molecular target: T1, Substance-K receptor (Homo sapiens, UniProt P21452); test: Displacement of [125I]-NKA substance P binding to human urinary bladder membrane protein (NK2)
T1 sequence (P21452 whole entry): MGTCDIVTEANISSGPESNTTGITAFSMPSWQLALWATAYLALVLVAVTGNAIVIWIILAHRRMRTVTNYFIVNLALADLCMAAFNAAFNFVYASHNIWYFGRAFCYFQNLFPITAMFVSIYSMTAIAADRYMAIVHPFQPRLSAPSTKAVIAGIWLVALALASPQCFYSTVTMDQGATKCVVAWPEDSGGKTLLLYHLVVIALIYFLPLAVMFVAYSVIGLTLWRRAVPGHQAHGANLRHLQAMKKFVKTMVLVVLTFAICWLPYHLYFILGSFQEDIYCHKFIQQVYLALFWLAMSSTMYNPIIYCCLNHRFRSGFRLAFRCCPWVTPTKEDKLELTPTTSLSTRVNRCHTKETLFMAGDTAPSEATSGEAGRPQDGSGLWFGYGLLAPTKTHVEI
In short: (§1)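 Radioligand displacement at NK1 or NK2 sites, with Ki values averaged over two to eight determinations.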

Substance-P receptor = Substance-P receptor (Homo sapiens, UniProt P25103); test: Displacement of [125I]- substance P binding to human astrocytoma cells (NK1); in short: as §1
Substance-P receptor, sequence (P25103 whole entry): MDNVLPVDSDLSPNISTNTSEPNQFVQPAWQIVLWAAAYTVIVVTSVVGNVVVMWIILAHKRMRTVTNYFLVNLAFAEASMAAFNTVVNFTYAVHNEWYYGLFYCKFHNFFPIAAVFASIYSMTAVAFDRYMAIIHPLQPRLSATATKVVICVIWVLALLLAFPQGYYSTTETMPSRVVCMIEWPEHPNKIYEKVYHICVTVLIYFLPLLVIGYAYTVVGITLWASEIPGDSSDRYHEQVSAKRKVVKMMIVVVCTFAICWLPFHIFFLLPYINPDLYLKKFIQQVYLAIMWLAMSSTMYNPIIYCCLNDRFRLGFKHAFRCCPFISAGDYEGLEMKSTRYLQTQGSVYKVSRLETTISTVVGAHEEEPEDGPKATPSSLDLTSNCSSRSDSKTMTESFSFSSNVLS

Cavia porcellus = organism: Cavia porcellus; test: substance P induced guinea pig ileum
[1] = Functional antagonism by the ability to inhibit substance P induced 45 [Ca2+] efflux in human astrocytoma cells; assay type: cell-based
In short: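 Human astrocytoma cells stimulated with 3 nM substance P; the antagonist's inhibition of 45Ca2+ efflux was measured. Efflux seen without SP and antagonist was subtracted. Mean ± SEM from at least three experiments.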

SMILES | Ki (Substance-K receptor) [µM] | Ki (Substance-P receptor) [µM] | pA2 (Cavia porcellus) | IC50 [1] [µM]
CC(C)[C@@H]1NC(=O)CNC(=O)[C@@H]2CCCN2C(=O)[C@@H](Cc2c[nH]c3ccccc23)NC(=O)CNC(=O)[C@H](Cc2ccc(OC(C)(C)C)cc2)NC(=O)CNC1=O | 27 | 48 | – | –
CC(C)=CCc1cc(C(O)C2NC(=O)CNC(=O)[C@H](C(C)C)NC(=O)CNC(=O)[C@@H]3CCCN3C(=O)[C@@H](Cc3c[nH]c4ccccc34)NC(=O)CNC2=O)ccc1O (stereo partly drawn) | 3.8 | 8 | 5.23 | –
CC(C)[C@@H]1NC(=O)CNC(=O)[C@@H]2CCCN2C(=O)[C@@H](Cc2c[nH]c3ccccc23)NC(=O)CNC(=O)C(C(O)c2ccc(O)cc2)NC(=O)CNC1=O (stereo partly drawn) | > 100 | > 100 | – | –
COc1ccc(C(O)C2NC(=O)CNC(=O)[C@H](C(C)C)NC(=O)CNC(=O)[C@@H]3CCCN3C(=O)[C@@H](Cc3c[nH]c4ccccc34)NC(=O)CNC2=O)cc1 (stereo partly drawn) | 33 | 18 | – | –
COc1ccc(CC2NC(=O)CNC(=O)[C@H](C(C)C)NC(=O)CNC(=O)[C@@H]3CCCN3C(=O)[C@@H](Cc3c[nH]c4ccccc34)NC(=O)CNC2=O)cc1 (stereo partly drawn) | 73 | 72 | – | –
COc1ccc(C(O)C2NC(=O)CNC(=O)[C@H](C(C)C)NC(=O)CNC(=O)[C@@H]3CCCN3C(=O)[C@@H](Cc3c[nH]c4ccccc34)NC(=O)CNC2=O)cc1CC=C(C)C (stereo partly drawn) | 1.6 | 0.12 | – | 0.43
CC(C)[C@@H]1NC(=O)CNC(=O)[C@@H]2CCCN2C(=O)[C@@H](Cc2c[nH]c3ccccc23)NC(=O)CNC(=O)[C@H](Cc2ccc(O)cc2)NC(=O)CNC1=O | > 100 | > 100 | – | –
CC(C)[C@@H]1NC(=O)CNC(=O)[C@@H]2CCCN2C(=O)C(Cc2c[nH]c3ccccc23)NC(=O)CNC(=O)[C@H](Cc2ccc(OC(C)(C)C)cc2)NC(=O)CNC1=O (single isomer, unassigned) | 31 | 93 | – | –
